39 sequences from the array DNA melting data of Ke et al. (doi:10.1101/2024.01.08.574731) can be followed below.

Data set [1] can be described thus: melting temperature; fluorescence melt of hairpins on a sequencing array, two-state fit, raised by 9.35 °C to match UV melts. To be noted: sodium 0.088 M. In a few lines:
(§1)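 To match UV melts, fitted temperatures were raised by 9.35 °C. These fits were bootstrapped two-state models that gave melting temperature and folding enthalpy, combined by inverse variance over four replicates. The input was normalised Cy3 fluorescence of library hairpins with annealed Cy3 and quencher oligos on a sequenced MiSeq flow cell, imaged in 50 mM Na-HEPES pH 8.0, 25 mM NaCl in 2.5 °C steps up to 60 °C.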

A short description of data set [2]: folding enthalpy; higher = less favourable; fluorescence melt of hairpins on a sequencing array, two-state fit. The conditions noted are these: sodium 0.088 M. The procedure, abridged: as §1

For the sequence GCGGAGGGAAACTTCCGC (((((.(....).))))), the Tm in data set [1] came to 57.9 °C. Also, the folding enthalpy in data set [2] is -148 kJ/mol.
Take GCGGAGTGCCGC ((((....)))): the Tm in data set [1] was 57.1 °C. Besides, the folding enthalpy in data set [2] is -57.4 kJ/mol.
Consider GCGGATACCGC ((((...)))), for which the Tm in data set [1] was determined as 57.1 °C. In data set [2], the folding enthalpy is -108 kJ/mol.
In the case of GCGGATACGAAAGTACGC (((..(((....)))))), the Tm in data set [1] amounted to 49.4 °C. Also, in data set [2], the folding enthalpy is -113 kJ/mol.
The like results for GCGGATGACCGC ((((....)))) were, in that order, 54.8 °C and -90.5 kJ/mol.
Taken in the same sequence, the figures for GCGGATTACCGC ((((....)))) were 54.9 °C and -83.6 kJ/mol.
Taken in the same sequence, the figures for GCGGATTCCCGC ((((....)))) were 55 °C and -86.9 kJ/mol.
In the case of GCGGCACCCCGC ((((....)))), in data set [1], the Tm came out at 53.8 °C. The folding enthalpy in data set [2] was -104 kJ/mol.
Take GCGGCAGCGAAAGCTCGC (((..(((....)))))): the Tm in data set [1] turned out to be 51.5 °C. In addition, the folding enthalpy in data set [2] was -48.8 kJ/mol.
Turning to GCGGCAGGAAACCACCGC ((((..(....)..)))), the Tm in data set [1] turned out to be 45.2 °C. In addition, the folding enthalpy in data set [2] was -108 kJ/mol.
For the sequence GCGGCAGGAAACTGCCAC (.(((((....))))).), the Tm in data set [1] is 54.6 °C. Besides, in data set [2], the folding enthalpy is -45.3 kJ/mol.
Consider GCGGCAGGAAACTGCTGC ((.((((....)))).)), for which, in data set [1], the Tm was 62.9 °C. The folding enthalpy in data set [2] is -181 kJ/mol.
Consider GCGGCCACCGC ((((...)))), for which, in data set [1], the Tm was 59.5 °C. In addition, the folding enthalpy in data set [2] is -82.1 kJ/mol.
GCGGCCCACCGC ((((....)))): the Tm in data set [1] came out at 60 °C. In addition, the folding enthalpy in data set [2] was -82.2 kJ/mol.
GCGGCCGAAAGGCCCCGC ((((((....)))..))): the Tm in data set [1] turned out to be 48.1 °C. In addition, the folding enthalpy in data set [2] is -42.9 kJ/mol.
The like results for GCGGCCGAAAGGCTTCGC ((((((....)))..))) were, in that order, 53.5 °C and -71.6 kJ/mol.
The like results for GCGGCCGCGAAAGCGCGC (((..(((....)))))) were, in that order, 59.5 °C and -48.7 kJ/mol.
Taken in the same sequence, the figures for GCGGCCGGAAACGGCCAC (.(((((....))))).) were 53 °C and -40.1 kJ/mol.
Regarding GCGGCCTCCCGC ((((....)))), the Tm in data set [1] was found to be 56.3 °C. In addition, in data set [2], the folding enthalpy is -93.3 kJ/mol.
Regarding GCGGCGCGAAAGCGTAGC ((..(((....)))..)), the Tm in data set [1] worked out at 65.8 °C. The folding enthalpy in data set [2] is -109 kJ/mol.
Take GCGGCGCGAAAGCTGCGC (((..((....))..))): the Tm in data set [1] was determined as 63.3 °C. For the same sequence, in data set [2], the folding enthalpy is -109 kJ/mol.
With GCGGCGGTCCGC ((((....)))), the Tm in data set [1] was found to be 58.7 °C. In data set [2], the folding enthalpy is -73.5 kJ/mol.
In the case of GCGGCGTACCGC ((((....)))), the Tm in data set [1] came to 64.7 °C. For the same sequence, in data set [2], the folding enthalpy was -72 kJ/mol.
For the sequence GCGGCGTCGAAAGACCGC (((..(((....)))))), the Tm in data set [1] worked out at 54.6 °C. Further, in data set [2], the folding enthalpy was -115 kJ/mol.
GCGGCTAACCGC ((((....)))): the Tm in data set [1] stood at 56.5 °C. The folding enthalpy in data set [2] was -110 kJ/mol.
For the sequence GCGGCTATCCGC ((((....)))), the Tm in data set [1] is 61.2 °C. In data set [2], the folding enthalpy is -84.2 kJ/mol.
Turning to GCGGCTCCCCGC ((((....)))), the Tm in data set [1] came out at 54.8 °C. For the same sequence, the folding enthalpy in data set [2] is -92.5 kJ/mol.
For GCGGCTCGAAAGAGCGC (((.(((....)))))), the Tm in data set [1] stood at 68.8 °C. Further, the folding enthalpy in data set [2] was -84.2 kJ/mol.
Take GCGGCTGGAAACGGCTGC ((.((.(....).)).)): in data set [1], the Tm came to 53 °C. Further, the folding enthalpy in data set [2] is -161 kJ/mol.
As to GCGGCTGGAAACGGTCGC (((.(.(....).).))), the Tm in data set [1] stood at 54 °C. In addition, the folding enthalpy in data set [2] was -181 kJ/mol.
Taken in the same sequence, the figures for GCGGCTGTCCGC ((((....)))) were 57.9 °C and -118 kJ/mol.
Take GCGGCTTACCGC ((((....)))): the Tm in data set [1] is 61.2 °C. Further, the folding enthalpy in data set [2] was -109 kJ/mol.
Take GCGGGACCCCGC ((((....)))): the Tm in data set [1] worked out at 67.8 °C. The folding enthalpy in data set [2] was -109 kJ/mol.
For the sequence GCGGGAGACCGC ((((....)))), the Tm in data set [1] turned out to be 66.3 °C. For the same sequence, the folding enthalpy in data set [2] is -60.2 kJ/mol.
With GCGGGATCCGC ((((...)))), the Tm in data set [1] was determined as 59.2 °C. Also, the folding enthalpy in data set [2] was -71.8 kJ/mol.
The like results for GCGGGCCCGAAAGGGCGC (((..(((....)))))) were, in that order, 58 °C and -34.9 kJ/mol.
Taken in the same sequence, the figures for GCGGGCCGCCGC ((((....)))) were 61.5 °C and -65 kJ/mol.
Regarding GCGGGCGAAAGCCGCCGC ((((((....)))..))), the Tm in data set [1] was determined as 61.7 °C. In addition, in data set [2], the folding enthalpy is -47.2 kJ/mol.
GCGGGCGAAAGCCGTCGC ((((((....)))..))): the Tm in data set [1] is 54.5 °C. In addition, the folding enthalpy in data set [2] is -72.4 kJ/mol.
